Test results: ChEMBL document CHEMBL1255362, “Mutations in human immunodeficiency virus type 1 integrase confer resistance to the naphthyridine L-870,810 and cross-resistance to the clinical trial drug GS-9137” (Antimicrob Agents Chemother, 2008)
pEC50, pIC50: −log10 of the molar value.

Tests used:
Format in all cases: functional, organism-based
[1] = test system: Human immunodeficiency virus 1; test: Antiviral activity against HIV 1 3B harboring integrase E92Q, S230N and L34M triple mutant infected in MT-4 cells assessed as inhibition of virus-induced cytopathic effect by MTT assay selected after 60 passages in presence of compound; details: Human immunodeficiency virus 1, 3B, MT4
Method in brief: (§1)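 MT-4 cells (RPMI 1640, 10% heat-inactivated FCS, 2 mM L-glutamine, 37°C, 5% CO2) infected with 100 to 300 CCID50 of virus, titrated on MT-4 cells. Fivefold serial drug dilutions were present during infection. Protection from viral CPE was read by MTT reduction to formazan, measured spectrophotometrically. IC50 is the concentration giving 50% protection.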

[2] = test system: Human immunodeficiency virus 1; test: Antiviral activity against HIV 1 3B harboring integrase E92Q S230N double mutant infected in MT-4 cells assessed as inhibition of virus-induced cytopathic effect by MTT assay selected after 20 passages in presence of compound; details: Human immunodeficiency virus 1, 3B, MT4; method in brief: as §1
[3] = test system: Human immunodeficiency virus 1; test: Antiviral activity against HIV 1 RIN harboring integrase gene infected in MT-4 cells assessed as inhibition of virus-induced cytopathic effect by MTT assay after 20 passages selected in presence of compound; details: Human immunodeficiency virus 1, RIN, MT4
[4] = test system: Human immunodeficiency virus 1; test: Antiviral activity against HIV 1 3B harboring integrase L34M mutant infected in MT-4 cells assessed as inhibition of virus-induced cytopathic effect by MTT assay selected after 40 passages in presence of compound; details: Human immunodeficiency virus 1, 3B, MT4; method in brief: as §1
[5] = test system: Human immunodeficiency virus 1; test: Antiviral activity against HIV 1 RIN HIV 1 RIN harboring integrase gene infected in MT-4 cells assessed as inhibition of virus-induced cytopathic effect by MTT assay after 60 passages selected in presence of compound; details: Human immunodeficiency virus 1, RIN, MT4; method in brief: as §1
[6] = test system: Human immunodeficiency virus 1; test: Antiviral activity against HIV 1 3B infected in MT-4 cells assessed as inhibition of virus-induced cytopathic effect by MTT assay; details: Human immunodeficiency virus 1, 3B, MT4; method in brief: as §1
[7] = test system: Human immunodeficiency virus 1; test: Antiviral activity against HIV 1 NL4.3 harboring integrase L74M mutant infected in human MT-4 cells assessed as inhibition of virus-induced cytopathic effect by MTT assay; details: Human immunodeficiency virus 1, NL4.3, MT4; method in brief: as §1
[8] = test system: Human immunodeficiency virus 1; test: Antiviral activity against HIV 1 RIN harboring integrase gene infected in MT-4 cells assessed as inhibition of virus-induced cytopathic effect by MTT assay; details: Human immunodeficiency virus 1, RIN, MT4; method in brief: as §1
[9] = test system: Human immunodeficiency virus 1; test: Antiviral activity against HIV 1 NL4.3 assessed as inhibition of virus-induced cytopathic effect by MTT assay; details: Human immunodeficiency virus 1, NL4.3; method in brief: as §1
[10] = test system: Human immunodeficiency virus 1; test: Antiviral activity against HIV 1 RIN HIV 1 RIN harboring integrase gene infected in MT-4 cells assessed as inhibition of virus-induced cytopathic effect by MTT assay after 40 passages selected in presence of compound; details: Human immunodeficiency virus 1, RIN, MT4; method in brief: as §1
[11] = test system: Human immunodeficiency virus 1; test: Antiviral activity against HIV 1 NL4.3 integrase E92Q mutant infected in human MT-4 cells assessed as inhibition of virus-induced cytopathic effect by MTT assay; details: Human immunodeficiency virus 1, NL4.3, MT4; method in brief: as §1
[12] = test system: Human immunodeficiency virus 1; test: Antiviral activity against HIV 1 NL4.3 integrase S230N mutant infected in human MT-4 cells assessed as inhibition of virus-induced cytopathic effect by MTT assay; details: Human immunodeficiency virus 1, NL4.3, MT4; method in brief: as §1
[13] = test system: Human immunodeficiency virus 1; test: Antiviral activity against HIV 1 3B infected in MT-4 cells assessed as inhibition of virus-induced cytopathic effect by MTT assay selected after 50 passages in presence of compound; details: Human immunodeficiency virus 1, 3B, MT4
Method in brief: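 Selected strains came from serial passage of HIV-1(IIIB) in MT-4 cells, started at MOI 0.01 with drug at 0.005 µM. Cultures were checked for CPE every 3 to 4 days. Supernatant from CPE-positive cultures went onto fresh cells at equal or higher drug concentration; cultures without breakthrough were subcultured at the same concentration. Susceptibility was tested by the MT-4/MTT CPE assay.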

Row | SMILES | pEC50 [1] | pEC50 [2] | pEC50 [3] | pEC50 [4] | pEC50 [5] | pEC50 [6] | pEC50 [7] | pEC50 [8] | pEC50 [9] | pEC50 [10] | pEC50 [11] | pEC50 [12] | pIC50 [13]
1 | COc1cc2c(cc1Cc1cccc(Cl)c1F)c(=O)c(C(=O)O)cn2[C@H](CO)C(C)C | 7.11 | 7.48 | 7.82 | 7.30 | 7.23 | 9.00 | 9.22 | 9.15 | 9.15 | 7.74 | 7.92 | 9.05 | –
2 | Cc1nnc(C(=O)NC(C)(C)c2nc(C(=O)NCc3ccc(F)cc3)c(O)c(=O)n2C)o1 | – | – | 8.00 | – | 7.17 | – | 8.15 | 8.22 | 8.30 | 7.60 | 7.82 | 8.05 | –
3 | COc1cccc2c1c(C(=O)/C=C(\O)C(=O)O)cn2Cc1ccc(F)cc1 | 5.44 | 5.72 | 6.28 | 5.73 | 5.58 | 6.41 | 6.49 | 6.36 | 6.25 | 5.97 | 6.18 | 6.31 | –
4 | O=C(NCc1ccc(F)cc1)c1nc(N2CCCCS2(=O)=O)c2cccnc2c1O | 6.26 | 6.96 | 7.74 | 6.77 | 6.72 | 8.30 | 8.40 | 8.40 | 8.40 | 7.19 | 7.14 | 8.15 | 5.96
5 | Cc1ccnc2c1NC(=O)c1cccnc1N2C1CC1 [NEVIRAPINE] | 6.51 | 6.42 | – | 6.46 | 6.82 | 6.34 | – | 6.77 | – | 6.82 | – | – | –
6 | c1cc(CN2CCCNCCNCCCNCC2)ccc1CN1CCCNCCNCCCNCC1 [PLERIXAFOR] | 7.25 | 7.31 | 8.10 | 7.55 | 8.10 | 7.47 | – | 7.85 | – | 8.10 | – | – | –
7 | CC(C)c1nc(CN(C)C(=O)N[C@H](C(=O)N[C@@H](Cc2ccccc2)C[C@H](O)[C@H](Cc2ccccc2)NC(=O)OCc2cncs2)C(C)C)cs1 [RITONAVIR] | 7.22 | 7.16 | 7.41 | 7.16 | 7.39 | 7.26 | 7.22 | 7.37 | 6.89 | 7.38 | 7.24 | 7.05 | –
8 | Cc1cn([C@H]2C[C@H](N=[N+]=[N-])[C@@H](CO)O2)c(=O)[nH]c1=O [ZIDOVUDINE] | 8.15 | 7.74 | 7.66 | 8.40 | 7.66 | 7.74 | 8.30 | 7.74 | 8.15 | 7.66 | 8.15 | 8.22 | –
